Laboratory results: ChEMBL document CHEMBL4765308, “N-alkylpiperidine carbamates as potential anti-Alzheimer's agents” (Eur J Med Chem, 2020)
Calls of active or inactive are those of the source. The rule behind the calls is not given here.

How the values were obtained:
[1] = biological target: T1, Amine oxidase [flavin-containing] B (Homo sapiens, UniProt P27338); experiment: (§1) Inhibition of human recombinant microsomal MAO-B expressed in baculovirus-infected BTI-TN-5B1-4 cells assessed as inhibition of H2O2 production using p-tyramine as substrate preincubated for 15 mins followed by substrate addition by Amplex Red reagent based fluorescence analysis
T1 sequence (P27338 whole entry): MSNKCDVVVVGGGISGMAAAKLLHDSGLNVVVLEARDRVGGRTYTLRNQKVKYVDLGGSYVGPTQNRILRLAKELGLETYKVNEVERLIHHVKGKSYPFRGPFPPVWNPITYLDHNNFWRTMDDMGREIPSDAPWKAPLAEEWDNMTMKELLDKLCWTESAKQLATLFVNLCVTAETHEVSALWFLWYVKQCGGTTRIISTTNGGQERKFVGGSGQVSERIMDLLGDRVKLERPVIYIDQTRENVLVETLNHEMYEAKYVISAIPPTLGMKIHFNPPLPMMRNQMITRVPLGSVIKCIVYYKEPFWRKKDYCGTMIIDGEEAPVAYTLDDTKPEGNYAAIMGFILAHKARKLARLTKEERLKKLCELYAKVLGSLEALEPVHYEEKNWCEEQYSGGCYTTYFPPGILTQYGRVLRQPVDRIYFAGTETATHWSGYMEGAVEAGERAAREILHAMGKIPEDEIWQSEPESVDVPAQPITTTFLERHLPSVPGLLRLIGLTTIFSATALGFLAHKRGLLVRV
In short: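 Recombinant human MAO-A or MAO-B (insect-cell microsomes) preincubated with compound 15 min at 37 °C in 50 mM sodium phosphate, pH 7.4, 0.05% Triton X-114. Reaction started with 1 mM p-tyramine, 250 µM Amplex Red and 2 U/mL HRP (final concentrations). Resorufin fluorescence (ex 530/em 590 nm) followed for 20 min at 37 °C, duplicates. Blank-corrected residual activity; IC50 from a four-parameter Hill fit.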

[2] = biological target: T2, Acetylcholinesterase (Homo sapiens, UniProt P22303); experiment: Inhibition of human AChE using acetylthiocholine iodide as substrate preincubated with enzyme for 30 mins followed by substrate addition by Ellman's method
[3] = biological target: T3, Cholinesterase (Homo sapiens, UniProt P06276); experiment: Inhibition of human BuchE using butyrylthiocholine iodide as substrate preincubated for 30 mins followed by substrate addition by Ellman's method
[4] = species on record: Homo sapiens; experiment: Inhibition of HFIP-pretreated human amyloid beta (1 to 42) self aggregation at 10 uM incubated for 36 to 48 hrs by thioflavin-T based fluorescence method relative to control; details: time 36-48 hrs
In short: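 HFIP-pretreated Aβ1-42 (1.5 µM) incubated with compound (10 µM) and thioflavin-T (10 µM final) at room temperature with continuous shaking for 36–48 h. Fluorescence (ex 440/em 490 nm) read every 3 min. Percent inhibition compared with Aβ + DMSO control, run in quadruplicate. Three independent experiments, mean ± SD, one-way ANOVA with Bonferroni test.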

[5] = system: SH-SY5Y; experiment: Cytotoxicity against human SH-SY5Y cells at 20 uM incubated for 48 hrs […]; format: cell-based
[6] = system: HepG2; experiment: Cytotoxicity against human HepG2 cells at 50 uM incubated for 48 hrs […]; format: cell-based; details: hepg2, 48 h
[7] = biological target: T4, Amine oxidase [flavin-containing] A (Homo sapiens, UniProt P21397); experiment: Inhibition of human recombinant microsomal MAO-A expressed in baculovirus-infected BTI-TN-5B1-4 cells assessed as inhibition of H2O2 production using p-tyramine as substrate preincubated for 15 mins followed by substrate addition by Amplex Red reagent based fluorescence analysis
T4 sequence (P21397 whole entry): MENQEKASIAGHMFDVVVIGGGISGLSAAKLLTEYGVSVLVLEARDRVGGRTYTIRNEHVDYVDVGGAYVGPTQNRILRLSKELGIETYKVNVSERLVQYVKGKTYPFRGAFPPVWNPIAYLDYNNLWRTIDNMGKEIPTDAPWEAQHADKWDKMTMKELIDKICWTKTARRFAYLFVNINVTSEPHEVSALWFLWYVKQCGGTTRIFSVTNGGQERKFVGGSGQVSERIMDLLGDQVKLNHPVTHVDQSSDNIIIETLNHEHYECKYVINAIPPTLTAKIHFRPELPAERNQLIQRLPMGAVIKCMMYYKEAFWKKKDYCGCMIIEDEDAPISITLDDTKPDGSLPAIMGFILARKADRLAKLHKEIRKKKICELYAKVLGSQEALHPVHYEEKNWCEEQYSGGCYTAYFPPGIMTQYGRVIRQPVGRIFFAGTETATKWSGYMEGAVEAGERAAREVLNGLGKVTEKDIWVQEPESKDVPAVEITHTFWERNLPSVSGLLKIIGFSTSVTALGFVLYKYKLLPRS

[8] = biological target: T2, Acetylcholinesterase; experiment: Reversible inhibition of human AChE using acetylthiocholine iodide as substrate preincubated with enzyme at 10XIC50 for 30 mins followed by substrate addition and measured for 5 mins by Ellman's method; details: time 35.0 min
[9] = biological target: T3, Cholinesterase; experiment: Reversible inhibition of human BuChE using butyrylthiocholine iodide as substrate preincubated with enzyme at 10XIC50 for 30 mins followed by substrate addition and measured for 5 mins by Ellman's method; details: time 35.0 min
[10] = biological target: T2, Acetylcholinesterase; experiment: Non-time dependent inhibition of human AChE using acetylthiocholine iodide as substrate preincubated with enzyme for 15 to 60 mins followed by substrate addition by Ellman's method; details: time 15-60 min
[11] = biological target: T3, Cholinesterase; experiment: Non-time dependent inhibition of human BuChE using butyrylthiocholine iodide as substrate preincubated with enzyme for 15 to 60 mins followed by substrate addition by Ellman's method; details: time 15-60 min
[12] = system: SH-SY5Y; experiment: Neuroprotective activity against human SH-SY5Y cells assessed as reduction in amyloid beta(1 to 42)-induced cell death at 20 uM measured after 48 hrs by Annexin-V APC/7-AAD staining based flow cytometric analysis; format: functional
In short: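 Aβ1-42 (5 µM) pre-aggregated 24 h at 37 °C in reduced-serum medium, with or without compound (20 µM). SH-SY5Y cells (2×10^4/well) treated the next day for 48 h, then washed in cold PBS and stained with 7-AAD (2 µg/mL, 10 min, room temperature). Percent 7-AAD-positive cells by flow cytometry, relative to control. At least two independent assays in duplicate; ANOVA with t-test.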

[13] = biological target: T1, Amine oxidase [flavin-containing] B; experiment: as §1, with “Time dependent inhibition” for “Inhibition of”, “preincubated with enzyme” for “preincubated”, “for 5 to” for “for”; details: time 5-15 min
[14] = system: SH-SY5Y; experiment: Reduction in amyloid beta (1 to 42) aggregates in human SH-SY5Y cells at 20 uM incubated for 48 hrs by DAPI stain based immunofluorescence staining analysis; format: functional, cell-based
In short: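 SH-SY5Y cells on coverslips treated for 48 h with preincubated Aβ1-42 (5 µM) in reduced-serum medium, with or without compound (20 µM). Fixed in 5% formalin, permeabilized with 0.5% Tween 20 and blocked with 3% BSA. Stained with rabbit anti-amyloid fibril LOC antibody (1:1000, 2 h) and Alexa 488 secondary (1.5 h). DAPI-mounted and imaged by confocal microscopy (63× oil).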

T3 sequence (P06276 whole entry): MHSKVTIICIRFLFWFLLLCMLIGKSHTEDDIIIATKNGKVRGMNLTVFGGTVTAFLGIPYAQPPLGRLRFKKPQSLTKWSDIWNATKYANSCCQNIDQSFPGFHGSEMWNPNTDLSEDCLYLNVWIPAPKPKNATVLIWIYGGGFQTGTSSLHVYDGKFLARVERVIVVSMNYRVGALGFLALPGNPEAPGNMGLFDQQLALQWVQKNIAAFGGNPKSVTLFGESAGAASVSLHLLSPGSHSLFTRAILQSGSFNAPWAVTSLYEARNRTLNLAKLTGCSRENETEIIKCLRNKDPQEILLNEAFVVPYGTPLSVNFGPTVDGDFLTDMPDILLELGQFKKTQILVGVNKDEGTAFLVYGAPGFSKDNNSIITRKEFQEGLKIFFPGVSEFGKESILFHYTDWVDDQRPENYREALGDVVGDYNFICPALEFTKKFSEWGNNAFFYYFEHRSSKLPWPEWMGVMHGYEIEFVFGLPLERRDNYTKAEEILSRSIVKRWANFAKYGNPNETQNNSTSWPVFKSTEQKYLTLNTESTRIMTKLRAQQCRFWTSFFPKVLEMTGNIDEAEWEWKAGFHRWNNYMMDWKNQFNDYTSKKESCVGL
T2 sequence (P22303 whole entry): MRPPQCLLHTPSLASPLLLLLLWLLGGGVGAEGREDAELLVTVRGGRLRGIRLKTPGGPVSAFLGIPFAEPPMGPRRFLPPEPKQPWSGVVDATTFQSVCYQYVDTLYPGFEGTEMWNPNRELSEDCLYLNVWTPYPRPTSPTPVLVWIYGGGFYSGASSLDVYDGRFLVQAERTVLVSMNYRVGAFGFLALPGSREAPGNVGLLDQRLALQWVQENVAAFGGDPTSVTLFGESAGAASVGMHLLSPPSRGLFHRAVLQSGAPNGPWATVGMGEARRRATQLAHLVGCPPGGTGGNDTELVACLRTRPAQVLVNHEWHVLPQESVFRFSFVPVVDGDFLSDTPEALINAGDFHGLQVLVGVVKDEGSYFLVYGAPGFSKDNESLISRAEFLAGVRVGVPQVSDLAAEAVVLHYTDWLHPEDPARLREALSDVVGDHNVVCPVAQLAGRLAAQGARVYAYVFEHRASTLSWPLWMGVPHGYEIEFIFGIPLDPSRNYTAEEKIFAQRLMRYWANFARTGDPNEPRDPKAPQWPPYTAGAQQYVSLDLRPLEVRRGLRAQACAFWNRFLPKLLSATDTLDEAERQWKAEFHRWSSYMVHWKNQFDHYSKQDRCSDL

SMILES	IC50 [1] [µM]	IC50 [2] [µM]	IC50 [3] [µM]	inhibition [4] [%]	Activity [5]	Activity [6]	IC50 [7] [µM]	inhibition [8]	inhibition [9]	inhibition [10]	inhibition [11]	Activity [12]	inhibition (INH) [13]	inhibition [14]
O=C(Nc1ccccc1)OC1CCCN(C2Cc3ccccc3C2)C1 (stereo unspecified)	> 100	> 100	0.0645	< 20	Non-Toxic	Non-Toxic	> 100	Active	Active	Active	Active	–	–	–
O=C(Nc1ccccc1)OCC1CCN(Cc2ccccc2)CC1	26.1	7.31	0.555	< 20	Non-Toxic	Non-Toxic	> 100	Active	Active	Active	Active	Active	Not Active	inactive
CC(C)c1ccc(NC(=O)OCC2CCN(Cc3ccccc3)CC2)cc1	> 100	2.25	0.809	< 20	Non-Toxic	Non-Toxic	> 100	Active	Active	Active	Active	–	–	–
C#CCN1CCC(OC(=O)Nc2ccc(C(C)C)cc2)CC1	0.178	> 100	> 100	25.7	Non-Toxic	Non-Toxic	> 100	–	–	–	–	Active	Active	Active
